Key:
Assay type in all cases: cell-based, human
SH-SY5Y cells [1] = assay: Detoxification of external aldehyde Ia; settings: then 20 μM Ia 24 h, relative to Ia only; for fold increase in cell viability against Ia: 1 mM detox agent 3 h
Outline: (§1)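 SH-SY5Y cells grown in DMEM/F12 with 10% FBS and seeded in 96-well plates for ~48 h at 37 °C, 5% CO2. They were pretreated with the test compound in fresh medium, washed twice, then exposed to the aldehyde in medium at 37 °C. Viability was read by SRB at 510 and 565 nm, background-subtracted. Fold change is % viable over aldehyde-only wells. Mean ± SD, n = 6, one-way ANOVA.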

SH-SY5Y cells [2] = assay: Intracellular reactive oxygen species assay; settings: for intracellular ROS level relative to untreated control: MPP+-inhibited cells, DCFDA fluorometric assay
SH-SY5Y cells [3] = assay: Protection of MPP+-inhibited cells; settings: then 1 mM MPP+ 24 h, relative to MPP+ only
SH-SY5Y cells [4] = assay: NAD+/NADH ratio assay; settings: MPP+-inhibited cells; negative control 68%
SH-SY5Y cells [5] = assay: Detoxification of external aldehyde IIa; settings: IIa 150 μM; relative to IIa only
Outline: as §1

SH-SY5Y cells [6] = assay: JC-10 mitochondrial membrane potential assay; settings: MPP+-inhibited cells
[7] = Protection of MPP+-inhibited cells; settings: human
SH-SY5Y cells [8] = assay: Aldehyde quantification assay in MPP+-treated cells

## NCCC(=O)N[C@@H](Cc1cnc[nH]1)C(=O)O [Car, carnosine]
SH-SY5Y cells [1]
  fold increase in cell viability against Ia: 1.3 fold
SH-SY5Y cells [2]
  intracellular ROS level relative to untreated control: 7.5 ×
SH-SY5Y cells [3]; 1 mM detox agent 3 h
  fold increase in cell viability against MPP+: 1.2 fold
SH-SY5Y cells [4]
  intracellular NAD+ content (NAD+ %): negligible effect
SH-SY5Y cells [5]
  fold improvement in cell viability against IIa: none of the conventional detox agents

## O=C1O[C@H]([C@@H](O)CO)C(O)=C1O [Asc, sodium ascorbate]
SH-SY5Y cells [1]
  fold increase in cell viability against Ia: negligible change
SH-SY5Y cells [3]; 1 mM detox agent 3 h
  fold increase in cell viability against MPP+: 1.1 fold
SH-SY5Y cells [5]
  fold improvement in cell viability against IIa: none of the conventional detox agents

## N[C@@H](Cc1ccc(O)c(O)c1)C(=O)O [L-Dopa, levodopa]
SH-SY5Y cells [3]; 50 μM detox agent 3 h
  fold increase in cell viability against MPP+: 1.2 fold
SH-SY5Y cells [5]
  fold improvement in cell viability against IIa: none of the conventional detox agents

## CCCCCC(O)C=CC=O (centres unmarked) [Ia, 4-hydroxynon-2-enal]
SH-SY5Y cells [2]; SH-SY5Y cells treated with Ia
  ROS levels after treatment with the aldehyde: significantly increased ROS levels

## CC(C)(O)c1nc2ccc(Cl)cc2cc1N [Rep, reproxalap]
SH-SY5Y cells [1]; 50 μM detox agent 3 h
  change in cell viability against Ia: negligible change
SH-SY5Y cells [2]
  intracellular ROS level relative to untreated control: 5.1 ×
SH-SY5Y cells [3]; 50 μM detox agent 3 h
  fold increase in cell viability against MPP+: 1.3 fold
SH-SY5Y cells [4]
  intracellular NAD+ content (NAD+ %): 41%
SH-SY5Y cells [6]
  MMP, red/green fluorescence ratio (JC-10): 0.4
SH-SY5Y cells [5]
  fold improvement in cell viability against IIa: none of the conventional detox agents

## C[n+]1ccc(-c2ccccc2)cc1.[I-] [MPP^+, 1-methyl-4-phenylpyridinium iodide]
SH-SY5Y cells [2]
  intracellular ROS level relative to untreated control: 9.1 ×
[7]
  viability at 24 h, 1 mM: 54%
SH-SY5Y cells [4]
  intracellular NAD+ content (NAD+ %): 27%
SH-SY5Y cells [6]
  MMP, red/green fluorescence ratio (JC-10): 0.2
SH-SY5Y cells [8]
  aldehyde concentration relative to untreated cells: about 44 ×
SH-SY5Y cells [8]; Ir2mito used with HCOONa
  aldehyde concentration in cells: 89 nmol/10^6 cells
